# Results collected from several papers.
# Compare with care: the assays were run in different laboratories.
# Organism: Staphylococcus aureus
# Read-out: microbial growth
SMILES,method,strain,time,setting,MIC
c1ccc2[nH]c(-c3ccncc3)nc2c1,broth dilution,ATCC29213 MSSA,,,128 µg/mL
CC(C)COc1c(NC(=O)c2ccc(NC(=O)[C@H](CC(N)=O)NC(=O)c3ccc(NC(=O)c4ccc(C#N)cc4)cc3)cc2)ccc(C(=O)Nc2ccc(C(=O)O)cc2)c1O,,ATCC29213,,,0.25 µg/mL
CC1(C)S[C@@H]2[C@H](NC(=O)[C@H](N)c3ccccc3)C(=O)N2[C@H]1C(=O)O,broth dilution,16339,,,64 µg/mL
CC(=O)NC[C@H]1CN(c2ccc(N3CCOCC3)c(F)c2)C(=O)O1,broth dilution,MRSA NRS123 USA400,,drug-resistant strain,2 µg/mL
CO[C@H]1[C@H](O[C@H]([C@H]2O[C@@H](n3ccc(=O)[nH]c3=O)[C@H](O)[C@@H]2O)[C@H](NCCCNC(=O)[C@@H](NC(=O)[C@@H](NC(=O)N[C@H](C(=O)O)C(C)C)[C@@H]2CCN=C(N)N2)[C@@H](OC(=O)CCCCCCCCCCCCN(O)C(=N)N)C(C)C)C(=O)O)O[C@H](CN)[C@H]1O,,NEWMAN,,,18 µg/mL
O=C(O)CN1C(=O)/C(=C/c2ccc(-c3ccc(N(c4ccccc4)c4ccccc4)cc3)c3ccccc23)SC1=S,broth dilution,ATCC43300,,,1000 µg/mL
Cn1c(Nc2ccc(C(F)(F)F)cc2)nc2cc(Oc3ccnc(-c4ncc(C(F)(F)F)[nH]4)c3)ccc21,,NCTC8325,,,30 µM
COc1cc(/C=N\NC(=O)c2ccc(Br)cc2)ccc1OC(=O)c1cccs1,,,,,> 128 µg/mL
Cc1ccc(C)n1-c1ccc(-c2nnc(-c3ccccc3Cl)[nH]2)cc1,broth dilution,ATCC11632,18 h,,2 µg/mL
CC(C)CC(=O)Nc1n[nH]c2c1CN(C(=O)C1CCN(C)CC1)C2(C)C,,NCTC8325,,,> 30 µM
O=C(O)CN1C(=O)/C(=C/c2c3ccccc3c(-c3ccc(N(c4ccccc4)c4ccccc4)cc3)c3ccccc23)SC1=S,broth dilution,ATCC6538,,,> 1000 µg/mL
CC1=NN(CNc2ccccc2[N+](=O)[O-])C(=O)C1=NNn1c(-c2ccccc2)nc2ccccc2c1=O,broth dilution,,24 h,,50.4 µM
CC(=O)Nc1ccc(C(=O)Nc2ccc(C(=O)N[C@@H](CC(N)=O)C(=O)Nc3ccc(C(=O)Nc4ccc(C(=O)Nc5ccc(C(=O)O)cc5)c(O)c4OC(C)C)cc3)cc2)cc1,,ATCC29213,,,64 µg/mL
COC1/C=C/OC2(C)Oc3c(C)c(O)c4c(O)c(c5c(nc6cc(C)ccn65)c4c3C2=O)NC(=O)/C(C)=C\C=C\C(C)C(O)C(C)C(O)C(C)C(OC(C)=O)C1C (stereo not shown),,,,,≤ 0.06 µg/mL
CNC(=O)CN1CCC(Oc2cc3c(Nc4cccc(Cl)c4F)ncnc3cc2OC)CC1,,NCTC8325,,,> 30 µM
Clc1ccccc1-c1nc2ccccc2[nH]1,broth dilution,ATCC29213 MSSA,,,64 µg/mL
CC(C)Oc1c(NC(=O)c2ccc(NC(=O)[C@H](CC(N)=O)NC(=O)c3ccc(NC(=O)c4ccc(C5(C(F)(F)F)N=N5)cc4)cc3)cc2)ccc(C(=O)Nc2ccc(C(=O)O)cc2)c1O,,ATCC29213,,,> 64 µg/mL
C/C=C(\C)c1cc(OC(=O)c2c(O)c(C)c(O)c(Cl)c2/C(C)=C/C)c(C)c(O)c1C(=O)O,broth dilution,16162,,,32 µg/mL
CC(C)Oc1c(NC(=O)c2ccc(NC(=O)[C@H](CC(N)=O)NC(=O)c3ccc(NC(=O)c4ccc(C#N)cc4)cc3)cc2)ccc(C(=O)Nc2ccncc2)c1O,,ATCC29213,,,> 64 µg/mL
C/C=C(\C)c1cc(O)c(C)c(OC(=O)c2c(C)cc(O)c(Cl)c2O)c1,broth dilution,CCARM3090,,,8 µg/mL
CNC(=O)c1nn(C)c2c1C(C)(C)Cc1cnc(Nc3ccc(N4CCN(C)CC4)cc3)nc1-2,,NCTC8325,,,> 30 µM
C[C@@H](O)[C@H]1C(=O)N2C(C(=O)O)=C(S[C@@H]3CN[C@H](C(=O)N(C)C)C3)[C@H](C)[C@H]12,broth dilution,,24 h,,0.0625 µg/mL
FC(F)c1nc2ccccc2n1-c1nc(N2CCOCC2)nc(N2CCOCC2)n1,,NCTC8325,,,> 30 µM
CO[C@@H](C(N)=O)[C@H](NC(=O)c1ccc(NC(=O)c2ccc(C#N)cc2)cc1)C(=O)Nc1ccc(C(=O)Nc2ccc(C(=O)Nc3ccc(C(=O)O)cc3)c(O)c2OC(C)C)cc1,,ATCC29213,,,< 0.03 µg/mL
O=C1NC(=S)S/C1=C\c1ccc(-c2ccc(N(c3ccccc3)c3ccccc3)cc2)c2ccccc12,broth dilution,ATCC25923,,,500 µg/mL
COc1cc(OC)c2cc(C(=O)NCc3ccc(Br)cc3)cc(O)c2c1,broth dilution,ATCC29213 MSSA,,,32 µg/mL
CC1(C)S[C@@H]2[C@H](NC(=O)COc3ccccc3)C(=O)N2[C@H]1C(=O)O,,MRSA,18 h,,> 128 µg/mL
O=C(Nc1ccc2c(c1)OC(F)(F)O2)c1ccc(Cl)c(C(F)(F)F)c1,,NCTC8325,,,3 µM
Cc1ccc2nc(-c3ccc(Cl)c(Cl)c3)[nH]c2c1,broth dilution,ATCC29213 MSSA,,,16 µg/mL
CNc1cccc2cc(C(=O)NCc3ccc(C(=O)O)cc3)c(=O)[nH]c12,,ATCC29213,,,> 64 µg/mL
COc1cccc(OC)c1C(=O)N[C@@H]1C(=O)N2[C@@H]1SC(C)(C)[C@@H]2C(=O)O,,156,,clinical isolate,25 µM
CN[C@H](CC(C)C)C(=O)N[C@H]1C(=O)N[C@@H](CC(N)=O)C(=O)N[C@H]2C(=O)N[C@H]3C(=O)N[C@H](C(=O)N[C@H](C(=O)O)c4cc(O)cc(O)c4-c4cc3ccc4O)[C@H](O)c3ccc(c(Cl)c3)Oc3cc2cc(c3O[C@@H]2O[C@H](CO)[C@@H](O)[C@H](O)[C@H]2O[C@H]2C[C@](C)(N)[C@H](O)[C@H](C)O2)Oc2ccc(cc2Cl)[C@H]1O,broth dilution,ATCCBAA44,,,1 µg/mL
C[C@@H](O)[C@H]1C(=O)N2C(C(=O)O)=C(S[C@@H]3CN[C@H](C(=O)N(C)C)C3)[C@H](C)[C@H]12,broth dilution,ATCC29213,,,32 µg/mL
Cc1ccc2nc(-c3ccc([N+](=O)[O-])cc3)n(Cc3ccccc3)c2c1,broth dilution,ATCC29213 MSSA,,,8 µg/mL
CC1=NN(CNc2ccc(Cl)cc2)C(=O)C1=NNn1c(-c2ccccc2)nc2ccccc2c1=O,broth dilution,,24 h,,51.5 µM
COc1ccc(-c2nc3ccccc3n2Cc2ccccc2)cc1OC,broth dilution,ATCC29213 MSSA,,,4 µg/mL
CC(C)Oc1c(NC(=O)c2ccc(NC(=O)[C@H](CC(N)=O)NC(=O)c3ccc(CCNC(=O)c4ccc(C#N)cc4)cc3)cc2)ccc(C(=O)Nc2ccc(C(=O)O)cc2)c1O,,ATCC29213,,,> 64 µg/mL
Cc1ccc(C)n1-c1ccc(-c2nnc(-c3c(Cl)cccc3Cl)[nH]2)cc1,broth dilution,ATCC11632,18 h,,1 µg/mL
Fc1ccc(-c2nc3ccccc3[nH]2)cc1,broth dilution,ATCC29213 MSSA,,,256 µg/mL
C=CCOc1c(C)c(O)c(C(=O)/C=C/c2ccccc2)c(OC)c1C,broth dilution,ATCC25923,,,> 5000 µg/mL
Brc1ccc(NCc2ccc(Oc3ccccn3)cc2)cc1,,,,,> 6.2 µg/mL
O=C(Cc1cc(O)c(O)c(O)c1)NCCCCCCCC[P+](c1ccccc1)(c1ccccc1)c1ccccc1.[Br-],broth dilution,ATCC43300 MRSA,18 h,,> 32 µg/mL
CC(C)Oc1c(NC(=O)c2ccc(NC(=O)[C@H](CC(N)=O)NC(=O)c3ccc(NC(=O)c4ccc(F)cc4)cc3)cc2)ccc(C(=O)Nc2ccc(C(=O)O)cc2)c1O,,ATCC29213,,,2 µg/mL
CC(=O)NC[C@H]1CN(c2ccc(N3CCOCC3)c(F)c2)C(=O)O1,,,,clinical isolate,1.56 µg/mL
CN[C@H](CC(C)C)C(=O)N[C@H]1C(=O)N[C@@H](CC(N)=O)C(=O)N[C@H]2C(=O)N[C@H]3C(=O)N[C@H](C(=O)N[C@H](C(=O)O)c4cc(O)cc(O)c4-c4cc3ccc4O)[C@H](O)c3ccc(c(Cl)c3)Oc3cc2cc(c3O[C@@H]2O[C@H](CO)[C@@H](O)[C@H](O)[C@H]2O[C@H]2C[C@](C)(N)[C@H](O)[C@H](C)O2)Oc2ccc(cc2Cl)[C@H]1O,broth dilution,16162,,,0.5 µg/mL
CCCCCCC#Cc1cncc(-c2nnc(SCc3ccc(Cl)cc3)n2C2CC2)c1,,MRSA,,drug-resistant strain,≥ 20 µg/mL
COc1c(C)c(OC)c2c(c1C)OC(c1ccccc1)CC2=O (stereo not shown),broth dilution,ATCC25923,,,5000 µg/mL
Clc1ccc(-c2nc3ccccc3[nH]2)cc1,broth dilution,ATCC29213 MSSA,,,64 µg/mL
C=CC(=O)Nc1cccc(Oc2nc(Nc3ccc(N4CCN(C)CC4)cc3OC)ncc2Cl)c1,,NCTC8325,,,> 30 µM
NC[C@H]1O[C@H](O[C@H]2[C@H](O)[C@@H](O[C@H]3O[C@H](CO)[C@@H](O)[C@H](N)[C@H]3O)[C@H](N)C[C@@H]2N)[C@H](N)C[C@@H]1O,,147,,clinical isolate,6.25 µM
C/N=C(/NC)c1ccc(NC(=O)/C=C/c2ccc(/C=C/C(=O)Nc3ccc(/C(=N\C)NC)cc3)cc2)cc1,,,,,2 µg/mL
C/C=C(\C)c1cc(O)c(C)c(OC(=O)c2c(C)c(Cl)c(O)c(Cl)c2O)c1,broth dilution,CCARM3090,,,4 µg/mL
COc1ccc(C(=O)O)cc1NC(=O)/C=C/c1ccc(-c2ccccc2C)cc1,,,,,64 µg/mL
O=C(O)CN1C(=O)/C(=C/c2ccc(-c3ccc(N(c4ccccc4)c4ccccc4)cc3)c3ccccc23)NC1=S,broth dilution,ATCC6538,,,> 1000 µg/mL
Fc1ccccc1NCc1ccc(Oc2ccccn2)cc1,,,,,1.6 µg/mL
CN1CCN(CCOc2cc(OC3CCOCC3)c3c(Nc4c(Cl)ccc5c4OCO5)ncnc3c2)CC1,,NCTC8325,,,> 30 µM
Cc1ccc2nc(-c3ccc(Cl)c(Cl)c3)n(Cc3ccccc3)c2c1,broth dilution,ATCC29213 MSSA,,,32 µg/mL
O=C1NC(=S)N/C1=C\c1ccc(-c2ccc(N(c3ccccc3)c3ccccc3)cc2)c2ccccc12,broth dilution,ATCC43300,,,> 1000 µg/mL
